The values below come from ChEMBL document CHEMBL4673181, “An investigation of the antileishmanial properties of semi-synthetic saponins” (RSC Med Chem, 2020).

pEC50: −log10 of the molar value.

Test [1] deals with Leishmania mexicana. As to the kind of experiment: Antileishmanial activity against axenic amastigote stage of Leishmania mexicana (MNYC/BZ/62/M379) assessed as induction of parasite killing incubated for 24 hrs by alamar blue dye based fluorescence analysis. It is filed as functional. As to conditions: read-out: ED50 (the source's name). Put shortly:
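L. mexicana axenic amastigotes (from promastigotes by pH/temperature shift; Schneider's with 20% HIFBS) at 4x10⁵ mL⁻¹, exposed to three-fold dilutions from 50 μM to 0.21 μM for 24 h at 33 °C in sealed plates. alamarBlue then added for another 24 h, fluorescence read at 560/600 nm. Amphotericin B (50 μM) positive, DMSO negative control. Duplicates on four occasions, EC₅₀ fitted.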
A general note: The colour change of resazurin is a common sign of viable cells or microbes.

The subject of test [2] is Leishmania mexicana. Nature of the test: Antileishmanial activity against axenic amastigote stage of Leishmania mexicana (MNYC/BZ/62/M379) assessed as inhibition of parasite proliferation at 50 uM incubated for 24 hrs by alamar blue dye based fluorescence analysis. The class given is functional. Put shortly: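 Primary single-point screen at 50 μM, in duplicate. Axenic L. mexicana amastigotes at 4x10⁵ mL⁻¹ incubated with compound 24 h at 33 °C in sealed plates, then alamarBlue for a further 24 h at the same temperature. Viability read by fluorescence at 560/600 nm against amphotericin B (50 μM) and DMSO controls.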

In the case of `CC1(C)CC[C@]2(C(=O)OCN3C(=O)c4ccccc4C3=O)CC[C@]3(C)C(=CC[C@@H]4[C@@]5(C)CC[C@H](O)[C@@](C)(CO)[C@@H]5CC[C@]43C)[C@@H]2C1`, the pEC50 in the test on Leishmania mexicana [1] was 4.75. The inhibition (commonly the drop in the measured response relative to a control, in per cent) at 50 µM in the test with Leishmania mexicana [2] is no less than 95%. On the same counts, the results for `COC(=O)[C@]12CCC(C)(C)C[C@H]1C1=CC[C@@H]3[C@@]4(C)CC[C@H](O)[C@@](C)(CO)[C@@H]4CC[C@@]3(C)[C@]1(C)CC2` are 4.92 and no less than 95%.

For `CC1(C)CC[C@]2(C(=O)OCc3ccccc3)CC[C@]3(C)C(=CC[C@@H]4[C@@]5(C)CC[C@H](O)[C@@](C)(CO)[C@@H]5CC[C@]43C)[C@@H]2C1`, in the test with Leishmania mexicana [1], the pEC50 is less than 4.30. Further, the inhibition at 50 µM with Leishmania mexicana [2] is no less than 95%.

Consider `CCOC(=O)[C@]12CCC(C)(C)C[C@H]1C1=CC[C@@H]3[C@@]4(C)CC[C@H](O)[C@@](C)(CO)[C@@H]4CC[C@@]3(C)[C@]1(C)CC2`, for which the pEC50 in the test on Leishmania mexicana [1] is less than 4.30. Further, the inhibition at 50 µM in the test with Leishmania mexicana [2] was no less than 95%.

`CC1(C)CC[C@]2(C(=O)O)CC[C@]3(C)C(=CC[C@@H]4[C@@]5(C)CC[C@@H]6O[C@H]([C@H](O)[C@@H](O)[C@@H](O)CO)OC[C@@]6(C)[C@@H]5CC[C@]43C)[C@@H]2C1`: in the test on Leishmania mexicana [1], the pEC50 is 4.84. Besides, the inhibition at 50 µM in the test on Leishmania mexicana [2] is no less than 95%. As for `CC1(C)CC[C@]2(CO)CC[C@]3(C)C(=CC[C@@H]4[C@@]5(C)CC[C@@H]6O[C@H]([C@H](O)[C@@H](O)[C@H](O)[C@H](O)CO)OC[C@@]6(C)[C@@H]5CC[C@]43C)[C@@H]2C1`, the pEC50 in the test on Leishmania mexicana [1] is less than 4.30. Moreover, the inhibition at 50 µM in the test with Leishmania mexicana [2] is no less than 95%.

Consider `COC(=O)[C@]12CCC(C)(C)C[C@H]1C1=CC[C@@H]3[C@@]4(C)CC[C@@H]5O[C@H](CC6O[C@H]([C@H](C)O)[C@@H](O)[C@@H]6O)OC[C@@]5(C)[C@@H]4CC[C@@]3(C)[C@]1(C)CC2` (stereo partly drawn), for which the pEC50 in the test with Leishmania mexicana [1] was less than 4.30. Also, in the test with Leishmania mexicana [2], the inhibition at 50 µM is no less than 95%.

On to `CC1(C)CC[C@]2(NC(=O)NCCN3CCCC3)CC[C@]3(C)C(=CC[C@@H]4[C@@]5(C)CC[C@@H]6OC(C)(C)OC[C@@]6(C)[C@@H]5CC[C@]43C)[C@@H]2C1`, for which the pEC50 with Leishmania mexicana [1] was less than 4.30. Moreover, in the test with Leishmania mexicana [2], the inhibition at 50 µM was no less than 95%.

For `CC1(C)CC[C@]2(NC(=O)N3CCCNCC3)CC[C@]3(C)C(=CC[C@@H]4[C@@]5(C)CC[C@@H]6OC(C)(C)OC[C@@]6(C)[C@@H]5CC[C@]43C)[C@@H]2C1`, the pEC50 with Leishmania mexicana [1] is less than 4.30. Also, the inhibition at 50 µM with Leishmania mexicana [2] was no less than 95%. For the compound `CC1(C)CC[C@]2(CO)CC[C@]3(C)C(=CC[C@@H]4[C@@]5(C)CC[C@@H]6O[C@H]([C@H](O)[C@@H](O)[C@H](O)CO)OC[C@@]6(C)[C@@H]5CC[C@]43C)[C@@H]2C1`, the pEC50 in the test with Leishmania mexicana [1] was less than 4.30. Further, the inhibition at 50 µM in the test with Leishmania mexicana [2] is no less than 95%. Consider `CC1(C)CC[C@]2(NC(=O)N[C@H]3C(O)O[C@H](CO)[C@@H](O)[C@@H]3O)CC[C@]3(C)C(=CC[C@@H]4[C@@]5(C)CC[C@@H]6OC(C)(C)OC[C@@]6(C)[C@@H]5CC[C@]43C)[C@@H]2C1` (stereo partly drawn), for which, in the test on Leishmania mexicana [1], the pEC50 was less than 4.30. In addition, in the test on Leishmania mexicana [2], the inhibition at 50 µM was no less than 95%. On to `CC1(C)CC[C@]2(CO)CC[C@]3(C)C(=CC[C@@H]4[C@@]5(C)CC[C@@H]6O[C@H]([C@H](O)[C@@H](O)[C@@H](O)CO)OC[C@@]6(C)[C@@H]5CC[C@]43C)[C@@H]2C1`, for which the inhibition at 50 µM with Leishmania mexicana [2] is no less than 95%. As for `CC1(C)CC[C@]2(C(=O)O)CC[C@]3(C)C(=CC[C@@H]4[C@@]5(C)CC[C@H](O[C@@H]6O[C@H](CO)[C@@H](O)[C@H](O)[C@H]6O)[C@@](C)(CO)[C@@H]5CC[C@]43C)[C@@H]2C1` [Hederagenin-3-O-beta-D-glucopyranoside], in the test with Leishmania mexicana [1], the pEC50 was less than 4.30. Also, the inhibition at 50 µM in the test on Leishmania mexicana [2] was no less than 95%. As to `CC1(C)CC[C@]2(C(=O)O)CC[C@]3(C)C(=CC[C@@H]4[C@@]5(C)CC[C@@H]6OCOC[C@@]6(C)[C@@H]5CC[C@]43C)[C@@H]2C1`, the pEC50 in the test with Leishmania mexicana [1] is 4.83. In the test on Leishmania mexicana [2], the inhibition at 50 µM is no less than 95%. Consider `CC1(C)CC[C@]2(NC(=O)N3CCC[C@H]3CO)CC[C@]3(C)C(=CC[C@@H]4[C@@]5(C)CC[C@@H]6OC(C)(C)OC[C@@]6(C)[C@@H]5CC[C@]43C)[C@@H]2C1`, for which the pEC50 with Leishmania mexicana [1] was 4.58. In the test with Leishmania mexicana [2], the inhibition at 50 µM was no less than 95%. On to `CCCOC(=O)[C@]12CCC(C)(C)C[C@H]1C1=CC[C@@H]3[C@@]4(C)CC[C@H](O)[C@@](C)(CO)[C@@H]4CC[C@@]3(C)[C@]1(C)CC2`, for which the pEC50 in the test on Leishmania mexicana [1] is 4.36. Moreover, the inhibition at 50 µM in the test on Leishmania mexicana [2] was no less than 95%. In the case of `C[C@@H]1O[C@@H](O[C@H]2[C@H](O[C@H]3CC[C@@]4(C)[C@@H](CC[C@]5(C)[C@@H]4CC=C4[C@@H]6CC(C)(C)CC[C@]6(C(=O)O)CC[C@]45C)[C@]3(C)CO)OC[C@H](O)[C@@H]2O)[C@H](O)[C@H](O)[C@H]1O` [ALPHA-HEDERIN], the pEC50 in the test with Leishmania mexicana [1] is 4.71. Besides, the inhibition at 50 µM with Leishmania mexicana [2] was no less than 95%. Consider `CC1(C)CC[C@]2(C(=O)OCC(=O)c3ccccc3)CC[C@]3(C)C(=CC[C@@H]4[C@@]5(C)CC[C@H](O)[C@@](C)(CO)[C@@H]5CC[C@]43C)[C@@H]2C1`, for which the pEC50 in the test on Leishmania mexicana [1] is 4.34. Moreover, the inhibition at 50 µM with Leishmania mexicana [2] is no less than 95%. As to `CCOP(=O)(OCC)OC[C@@]1(C)[C@@H]2CC[C@]3(C)[C@H](CC=C4[C@@H]5CC(C)(C)CC[C@]5(NC(=O)N5CCOCC5)CC[C@]43C)[C@@]2(C)CC[C@@H]1O`, in the test with Leishmania mexicana [1], the pEC50 was 4.71. In addition, the inhibition at 50 µM in the test on Leishmania mexicana [2] is no less than 95%. `CN(C[C@H](O)[C@@H](O)[C@H](O)[C@H](O)CO)C(=O)N[C@]12CCC(C)(C)C[C@H]1C1=CC[C@@H]3[C@@]4(C)CC[C@@H]5OC(C)(C)OC[C@@]5(C)[C@@H]4CC[C@@]3(C)[C@]1(C)CC2`: the pEC50 with Leishmania mexicana [1] is 4.70. In addition, the inhibition at 50 µM in the test with Leishmania mexicana [2] is no less than 95%. As to `CC(=O)OC[C@@]1(C)[C@@H]2CC[C@]3(C)[C@H](CC=C4[C@@H]5CC(C)(C)CC[C@]5(NC(=O)N5CCN(C)CC5)CC[C@]43C)[C@@]2(C)CC[C@@H]1O[C@@H]1OC[C@H](OC(C)=O)[C@H](OC(C)=O)[C@H]1O[C@@H]1O[C@@H](C)[C@H](OC(C)=O)[C@@H](OC(C)=O)[C@H]1OC(C)=O`, the pEC50 with Leishmania mexicana [1] is 4.70. Also, the inhibition at 50 µM with Leishmania mexicana [2] is no less than 95%. Regarding `CC(=O)N1CCN(C(=O)N[C@]23CCC(C)(C)C[C@H]2C2=CC[C@@H]4[C@@]5(C)CC[C@@H]6OC(C)(C)OC[C@@]6(C)[C@@H]5CC[C@@]4(C)[C@]2(C)CC3)CC1`, the pEC50 in the test on Leishmania mexicana [1] was 4.58. Further, the inhibition at 50 µM in the test on Leishmania mexicana [2] was no less than 95%. For `CN1CCN(C(=O)[C@@H]2CCCN2C(=O)N[C@]23CCC(C)(C)C[C@H]2C2=CC[C@@H]4[C@@]5(C)CC[C@@H]6OC(C)(C)OC[C@@]6(C)[C@@H]5CC[C@@]4(C)[C@]2(C)CC3)CC1`, the pEC50 in the test on Leishmania mexicana [1] is 4.49. For the same compound, the inhibition at 50 µM in the test on Leishmania mexicana [2] was no less than 95%. With `CC1(C)CC[C@]2(C(=O)OCCC3OCCCO3)CC[C@]3(C)C(=CC[C@@H]4[C@@]5(C)CC[C@H](O)[C@@](C)(CO)[C@@H]5CC[C@]43C)[C@@H]2C1`, the pEC50 with Leishmania mexicana [1] was less than 4.30. For the same compound, the inhibition at 50 µM with Leishmania mexicana [2] is no less than 95%. On the same counts, the results for `C[C@H]1O[C@H](C[C@@H]2OC[C@@]3(C)[C@@H]4CC[C@]5(C)[C@H](CC=C6[C@@H]7CC(C)(C)CC[C@]7(C(=O)O)CC[C@]65C)[C@@]4(C)CC[C@@H]3O2)[C@H](O)[C@@H](O)[C@@H]1O` are less than 4.30 and no less than 95%. Turning to `C=CCOC(=O)[C@]12CCC(C)(C)C[C@H]1C1=CC[C@@H]3[C@@]4(C)CC[C@H](O)[C@@](C)(CO)[C@@H]4CC[C@@]3(C)[C@]1(C)CC2`, in the test with Leishmania mexicana [1], the pEC50 is 4.64. Besides, in the test on Leishmania mexicana [2], the inhibition at 50 µM is no less than 95%.

Turning to `C[C@H](O)[C@H](O)[C@@H](O)[C@@H](O)[C@@H]1OC[C@@]2(C)[C@@H]3CC[C@]4(C)[C@H](CC=C5[C@@H]6CC(C)(C)CC[C@]6(CO)CC[C@]54C)[C@@]3(C)CC[C@@H]2O1`, in the test with Leishmania mexicana [1], the pEC50 is 4.57. Further, the inhibition at 50 µM in the test with Leishmania mexicana [2] was no less than 95%. As for `CC1(C)CC[C@]2(NC(=O)N3CCC[C@H]3C(=O)NCCCn3ccnc3)CC[C@]3(C)C(=CC[C@@H]4[C@@]5(C)CC[C@@H]6OC(C)(C)OC[C@@]6(C)[C@@H]5CC[C@]43C)[C@@H]2C1`, the pEC50 in the test with Leishmania mexicana [1] is 4.69. Further, the inhibition at 50 µM in the test on Leishmania mexicana [2] is no less than 95%. Turning to `CC1(C)CC[C@]2(NC(=O)NCc3cccnc3)CC[C@]3(C)C(=CC[C@@H]4[C@@]5(C)CC[C@@H]6OC(C)(C)OC[C@@]6(C)[C@@H]5CC[C@]43C)[C@@H]2C1`, in the test on Leishmania mexicana [1], the pEC50 was 4.76. In addition, in the test on Leishmania mexicana [2], the inhibition at 50 µM was no less than 95%. For the compound `C#CCOC(=O)[C@]12CCC(C)(C)C[C@H]1C1=CC[C@@H]3[C@@]4(C)CC[C@H](O)[C@@](C)(CO)[C@@H]4CC[C@@]3(C)[C@]1(C)CC2`, the pEC50 in the test with Leishmania mexicana [1] was 4.82. Further, the inhibition at 50 µM with Leishmania mexicana [2] was no less than 95%. In the case of `CC1(C)CC[C@]2(NC(=O)NCCN)CC[C@]3(C)C(=CC[C@@H]4[C@@]5(C)CC[C@@H]6OC(C)(C)OC[C@@]6(C)[C@@H]5CC[C@]43C)[C@@H]2C1`, the pEC50 in the test on Leishmania mexicana [1] is less than 4.30. In the test on Leishmania mexicana [2], the inhibition at 50 µM was no less than 95%. For `C[C@H](O)[C@H](O)[C@@H](O)[C@@H](O)[C@@H]1OC[C@@]2(C)[C@@H]3CC[C@]4(C)[C@H](CC=C5[C@@H]6CC(C)(C)CC[C@]6(C(=O)O)CC[C@]54C)[C@@]3(C)CC[C@@H]2O1`, the pEC50 with Leishmania mexicana [1] was 4.67. Moreover, the inhibition at 50 µM in the test on Leishmania mexicana [2] is no less than 95%.
